Reference: ChEMBL document CHEMBL1145139, “Synthesis and pharmacological evaluation of 1-oxo-2-(3-piperidyl)-1,2,3,4- tetrahydroisoquinolines and related analogues as a new class of specific bradycardic agents possessing I(f) channel inhibitory activity” (2003)

Legend:
Type in all cases: functional
[1] = species: Cavia porcellus; experiment: In vitro bradycardiac activity on isolated right atrium of guinea pig.; settings: Cardiac atrium
How it was run: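 Male Hartley guinea pigs (250–400 g); spontaneously beating right atria in Tyrode's solution at 37 °C, 95% O2/5% CO2, 1 g tension, 90 min equilibration. Compound added cumulatively at 45 min intervals; beat rate counted from isometric contraction. Value = concentration giving 30% reduction from initial spontaneous rate; mean ± SEM, three to six experiments.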

[2] = tested on: Rattus norvegicus; experiment: In vivo effect on mean blood pressure of anesthetized rats following 3 mg/kg i.v.; settings: route intravenous
How it was run: (§1)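 Male Wister rats (270–350 g), anesthetized (pentobarbital ip per methods; urethane per text). Compound at 3 mg/kg (salt form) in aqueous solution or saline, iv via jugular vein catheter. HR taken from the blood-pressure pulse wave; MBP = DBP + (SBP−DBP)/3. Maximal percent change from initial value; mean ± SEM, three to four experiments.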

[3] = tested on: Rattus norvegicus; experiment: In vivo effect on heart rate of anesthetized rats following 3 mg/kg i.v.; settings: route intravenous; how it was run: as §1

Structure (SMILES) | EC30 [1] [nM] | Change [2] [%] | Change [3] [%]
COc1cc2c(cc1OC)C(=O)N([C@@H]1CCCN(CCCOc3ccc4c(c3)OCO4)C1)CC2.Cl | 79 | -13 | -55
COc1cc2c(cc1OC)C(=O)N([C@H]1CCCN(CCCOc3ccc4c(c3)OCO4)C1)CC2.Cl | 68 | -23 | -53
COc1ccc(C(=O)N(C)C2CCCN(CCCOc3ccc4c(c3)OCO4)C2)cc1OC (stereo not given) | 3500 |  | 
COC(=O)c1ccc(OCCCN2CCCC(N3CCc4cc(OC)c(OC)cc4C3=O)C2)cc1.Cl (stereo not given) | 110 | -2.3 | -30
COc1cc2c(cc1OC)C(=O)N(C1CCCN(CCCOc3ccc(F)cc3)C1)CC2.Cl (stereo not given) | 240 | -17 | -39
COc1cc2c(cc1OC)C(=O)N(C1CCCN(CCCOc3ccc(Cl)cc3)C1)CC2.Cl (stereo not given) | 350 | -12 | -32
COc1ccc(OCCCN2CCCC(N3CCc4cc(OC)c(OC)cc4C3=O)C2)cc1OC.Cl (stereo not given) | 110 | -18 | -56
COc1cc2[nH]c(=O)n(C3CCCN(CCCOc4ccc5c(c4)OCO5)C3)c(=O)c2cc1OC (stereo not given) | 920 |  | 
COc1cc2c(cc1OC)C(=O)N(C1CCCN(CCCOc3ccc(C)cc3)C1)CC2.Cl (stereo not given) | 140 | -12 | -37
COc1cc2c(cc1OC)C(=O)N(C1CCCN(CCCOc3ccc(O)cc3)C1)CC2 (stereo not given) | 890 |  | 
COc1cc2c(cc1OC)C(=O)N(C1CCCN(CCCOc3ccc(OCc4ccccc4)cc3)C1)CC2 (stereo not given) | 1300 |  | 
COc1cc2c(cc1OC)C(=O)N(C1CCCN(CCCOc3ccc(NC(C)=O)cc3)C1)CC2 (stereo not given) | 760 |  | 
COc1cc2c(cc1OC)C(=O)N(C1CCCN(CCCOc3cc(OC)c(OC)c(OC)c3)C1)CC2 (stereo not given) | 1600 |  | 
COc1cc2c(cc1OC)C(=O)N(C1CCCN(CCCOc3ccc([N+](=O)[O-])cc3)C1)CC2.Cl (stereo not given) | 270 | 41 | -5.6
COc1cc2c(cc1OC)C(=O)N(C1CCCN(CCCOc3ccc4c(c3)CCC4)C1)CC2 (stereo not given) | 890 |  | 
COc1cc2ncn(C3CCCN(CCCOc4ccc5c(c4)OCO5)C3)c(=O)c2cc1OC.Cl (stereo not given) | 260 | -20 | -34
COc1cccc(OCCCN2CCCC(N3CCc4cc(OC)c(OC)cc4C3=O)C2)c1.Cl (stereo not given) | 140 | -11 | -47
COc1cc2c(cc1OC)C(=O)N(C1CCCN(CCCOc3ccccc3OC)C1)CC2 (stereo not given) | 390 |  | 

Structure (SMILES) | EC30 [1] [nM] | Change [2] [%] | Change [3] [%]
COc1ccc(OCCCN2CCCC(N3CCc4cc(OC)c(OC)cc4C3=O)C2)cc1.Cl (stereo not given) | 99 | -16 | -49
COc1cc2c(cc1OC)C(=O)N(C1CCCN(CCCOc3ccc(OC(C)C)cc3)C1)CC2 (stereo not given) | 330 |  | 
COc1cc2c(cc1OC)C(=O)N(C1CCCN(CCCOc3ccc(C#N)cc3)C1)CC2.Cl (stereo not given) | 240 | -6.8 | -23
COc1ccc(C(=O)NC2CCCN(CCCOc3ccc4c(c3)OCO4)C2)cc1OC.Cl (stereo not given) | 420 | -11 | -29
COc1cc2c(cc1OC)C(=O)N(C1CCCN(CCCOc3ccc(C(F)(F)F)cc3)C1)CC2 (stereo not given) | 790 |  | 
COc1cc2ccn(C3CCCN(CCCOc4ccc5c(c4)OCO5)C3)c(=O)c2cc1OC.Cl (stereo not given) | 200 | 11 | -26
COc1cc2c(cc1OC)C(=O)N(C1CCCN(CCCOc3ccccc3)C1)CC2.Cl (stereo not given) | 390 | 3.2 | -32
COc1cc2c(cc1OC)C(=O)N(C1CCCN(CCCOc3ccc4c(c3)OCO4)C1)CC2.Cl (stereo not given) | 67 | -14 | -48
COc1cc2c(cc1OC)C(=O)N(C1CCCN(CCCOc3ccc4[nH]ccc4c3)C1)CC2 (stereo not given) | 360 |  | 
COc1cc2c(cc1OC)C(=O)N(C1CCCN(CCCOc3ccc(C(N)=O)cc3)C1)CC2 (stereo not given) | 5700 |  | 
COc1cc2c(cc1OC)CN(C1CCCN(CCCOc3ccc4c(c3)OCO4)C1)CC2.Cl (stereo not given) | 250 | -7.1 | -47
COc1cc2c(cc1OC)C(=O)N(C1CCCN(CCCOc3ccc(Br)cc3)C1)CC2 (stereo not given) | 470 |  | 
CCCOc1ccc(OCCCN2CCCC(N3CCc4cc(OC)c(OC)cc4C3=O)C2)cc1 (stereo not given) | 270 |  | 
COc1cc2c(cc1OC)C(=O)N(C1CCCN(CCCOc3ccc(N)cc3)C1)CC2 (stereo not given) | 1600 |  | 
CCOc1ccc(OCCCN2CCCC(N3CCc4cc(OC)c(OC)cc4C3=O)C2)cc1.Cl (stereo not given) | 97 | -7.8 | -49
COc1cc2c(cc1OC)C(=O)N(C1CCCN(CCCOc3ccc4c(c3)OCCO4)C1)CC2.Cl (stereo not given) | 130 | -12 | -44
COc1ccc(CCN(C)CCCN2CCc3cc(OC)c(OC)cc3CC2=O)cc1OC.Cl [ZATEBRADINE HYDROCHLORIDE] | 260 | 5.4 | -47
